From ChEMBL document CHEMBL3120059, “Flavonoids, flavonoid metabolites, and phenolic acids inhibit oxidative stress in the neuronal cell line HT-22 monitored by ECIS and MTT assay: a comparative study” (J Nat Prod, 2014)
Calls of active or inactive are those of the source. No cut-off for these calls is given here.

Assays:
HT-22 [1] = assay: Neuroprotective activity in mouse HT22 cells assessed as reduction of t-BOOH-induced oxidative stress at 40 uM preincubated for 3 hrs followed by t-BOOH induction measured for 20 hrs by time-resolved ECIS analysis; type: functional, cell-based
Summary of the method: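 HT-22 cells on 8-well gold-electrode arrays precoated with glutaraldehyde-crosslinked gelatin, seeded at 6 × 10^5 cells/well and grown 2−3 days to confluence (37 °C, 5% CO2). After 1 h baseline, compound (40 μM final, DMSO <0.1%) was added for 3 h, then 300 μM t-BOOH. Impedance was recorded 20 h, |Z| normalized to the last pre-t-BOOH value; three independent experiments.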

HT-22 [2] = assay: Neuroprotective activity in mouse HT22 cells assessed as t-BOOH-induced toxicity at 40 uM preincubated for 3 hrs followed by t-BOOH induction measured after 9 hrs by MTT assay; type: functional, cell-based
Summary of the method: (§1)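 Confluent HT-22 cells under the ECIS conditions: 3 h preincubation with 40 μM compound, then 300 μM t-BOOH. MTT reaction was started 4.5 h or 9 h after t-BOOH addition. Viability is expressed relative to untreated control.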

HT-22 [3] = assay: Neuroprotective activity in mouse HT22 cells assessed as reduction of t-BOOH-induced oxidative stress at 40 uM preincubated for 3 hrs followed by t-BOOH induction measured after 20 hrs by MTT assay; type: functional, cell-based
Summary of the method: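 Run in the ECIS wells right after impedance recording ended, 20 h after t-BOOH (3 h, 40 μM compound preincubation; 300 μM t-BOOH). MTT stock (4 mg/mL in PBS) was diluted 1:10 in medium and incubated 1 h. Lysis was with 10% SDS pH 4.1, A560 read next day. Viability is given as % of untreated control, mean ± SD of three independent experiments.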

HT-22 [4] = assay: Cytotoxicity against mouse HT22 cells assessed as cell viability at 40 uM after 24 hrs by MTT assay; type: cell-based; conditions: ht-22, 24 h
Summary of the method: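 Confluent-layer MTT. Gelatin-precoated 96-well plates were seeded at 5 × 10^4 HT-22 cells/well and grown 24 h to confluence, then exposed 24 h to 40 μM compound (DMSO <0.1%). MTT stock (4 mg/mL) was diluted 1:10 and incubated 1 h. Lysis was with 10% SDS pH 4.1, A560 read next day. Results are % of untreated control, ≥3 independent experiments.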

HT-22 [5] = assay: Neuroprotective activity in mouse HT22 cells assessed as reduction of glutamate-induced oxidative stress after 24 hrs by MTT assay; type: functional, cell-based
Summary of the method: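 Unconfluent HT-22 cells seeded at 5 × 10^3/well, cultured 24 h, then incubated 24 h with compound plus 5 mM glutamate. MTT stock (4 mg/mL) was diluted 1:10 and incubated 3 h. Lysis was with 10% SDS pH 4.1, A560 read next day. Viability is % of untreated control; three independent experiments, each in quadruplicate.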

HT-22 [6] = assay: Cytotoxicity against mouse HT22 cells assessed as cell viability after 24 hrs by MTT assay; type: cell-based; conditions: ht-22, 24 h
HT-22 [7] = assay: Neuroprotective activity in mouse HT22 cells assessed as reduction of glutamate-induced oxidative stress by ECIS analysis; type: functional, cell-based
HT-22 [8] = assay: Neuroprotective activity in mouse HT22 cells assessed as t-BOOH-induced toxicity at 40 uM preincubated for 3 hrs followed by t-BOOH induction measured after 4.5 hrs by MTT assay; type: functional; summary of the method: as §1
HT-22 [9] = assay: Neuroprotective activity in mouse HT22 cells assessed as reduction of t-BOOH-induced oxidative stress preincubated for 3 hrs followed by t-BOOH induction measured for 20 hrs by time-resolved ECIS analysis; type: functional, cell-based
Summary of the method: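 HT-22 cells grown to confluence (2–3 days) on gelatin/glutaraldehyde-precoated gold electrode arrays, 37 °C, 5% CO2; 1 h baseline equilibration, then compounds (DMSO <0.1%, 40 μM final; positive control 10–50 μM) preincubated 3 h before 300 μM t-BOOH. Impedance magnitude |Z| recorded 20 h further, normalized to last value before t-BOOH; three independent experiments, mean ± SD.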

| SMILES | Activity (HT-22 [1]) | Activity (HT-22 [2]) | Activity (HT-22 [3]) | Activity (HT-22 [4]) | other results |
| --- | --- | --- | --- | --- | --- |
| COC(=O)/C=C/c1ccc(O)c(O)c1 [METHYLCAFFEATE] | Active | Active | Active | Non-toxic |  |
| O=C1C[C@@H](c2ccc(O)c(O)c2)Oc2cc(O)cc(O)c21 [ERIODICTYOL] |  | Active | Active |  | Activity (HT-22 [5]): Dose-dependent effect; Activity (HT-22 [6]): Dose-dependent effect; Activity (HT-22 [7]): Active |
| Cc1ccc(O)c(O)c1 | Active | Active | Active | Non-toxic | Activity (HT-22 [8]): 70% |
| COc1cc(/C=C/C(=O)O)ccc1O [FERULATE] | inactive |  | inactive | Non-toxic |  |
| O=C(O)/C=C/c1ccc(O)c(O)c1 [CAFFEIC ACID] | inactive |  | inactive | Non-toxic |  |
| COC(=O)/C=C/c1ccc(O)c(OC)c1 | inactive |  | inactive | Non-toxic |  |
| O=C(O)Cc1cccc(O)c1 [3-Hydroxyphenylacetate] |  |  |  | Non-toxic |  |
| COc1cc(-c2oc3cc(O)cc(O)c3c(=O)c2O)ccc1O | inactive |  | inactive |  |  |
| O=C(O)Cc1ccc(O)c(O)c1 [3,4-DIHYDROXYPHENYLACETIC ACID] |  |  |  | Non-toxic |  |
| O=c1cc(-c2ccc(O)cc2)oc2cc(O)cc(O)c12 | inactive |  | inactive |  |  |
| Oc1cc(O)c2c(c1)O[C@H](c1ccc(O)c(O)c1)[C@H](O)[C@H]2c1c(O)cc(O)c2c1O[C@H](c1ccc(O)c(O)c1)[C@@H](O)C2 | inactive |  | inactive |  |  |
| O=C1C[C@@H](c2ccc(O)cc2)Oc2cc(O)cc(O)c21 | inactive |  | inactive |  |  |
| Oc1ccccc1O [CATECHOL] | Active | Active | Active | Toxic |  |
| O=c1cc(-c2ccc(O)c(O)c2)oc2cc(O)cc(O)c12 |  | Active | Active |  |  |
| O=c1c(O)c(-c2ccc(O)c(O)c2)oc2cc(O)cc(O)c12 [QUERCETIN] |  | Active | Active |  | Activity (HT-22 [8]): 70%; Activity (HT-22 [9]): Dose-dependent effect |
| COC(=O)Cc1ccc(O)c(O)c1 | Active | Active | Active | Non-toxic | Activity (HT-22 [8]): 70% |
| O=C(O)[C@H]1O[C@@H](Oc2c(-c3ccc(O)c(O)c3)oc3cc(O)cc(O)c3c2=O)[C@H](O)[C@@H](O)[C@@H]1O |  |  |  |  | Activity (HT-22 [5]): inactive; Activity (HT-22 [7]): inactive |
| Oc1cc(O)c2c(c1)OC(c1ccc(O)c(O)c1)C(O)C2 (stereo not drawn) | inactive |  | inactive |  |  |
| COC(=O)[C@H]1O[C@@H](Oc2c(-c3ccc(O)c(O)c3)oc3cc(O)cc(O)c3c2=O)[C@H](O)[C@@H](O)[C@@H]1O |  |  |  |  | Activity (HT-22 [5]): inactive; Activity (HT-22 [7]): inactive |
| O=c1c(O)c(-c2ccc(O)cc2)oc2cc(O)cc(O)c12 [KAEMPFEROL] | inactive |  | inactive |  | Activity (HT-22 [5]): Dose-dependent effect; Activity (HT-22 [6]): Dose-dependent effect |
